Data as given in ChEMBL document CHEMBL4152211, “Discovery of novel Methylsulfonyl phenyl derivatives as potent human Cyclooxygenase-2 inhibitors with effective anticonvulsant action: Design, synthesis, in-silico, in-vitro and in-vivo evaluation” (Eur J Med Chem, 2018).
pIC50: −log10 of the molar value. Activity calls are given as the source filed them. No cut-off for these calls is given here.

Legend:
Mus musculus [1] = experiment: Anticonvulsant activity in Swiss albino mouse assessed as protection against subcutaneous pentylenetetrazole-induced seizures at 1 mg/kg, ip administered 0.5 hrs prior to PTZ challenge and measured after 30 mins; format: functional
In short: (§1)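 Male Swiss Albino mice (25–30 g), 6 per group, dosed i.p. with drugs in sterile saline, then challenged with PTZ 85 mg/kg s.c. (CD97), given at 10 ml/kg, 0.5 h or 4 h later. Each animal is observed singly for seizures. Protection is scored as protected/total animals.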

Mus musculus [2] = experiment: Anticonvulsant activity in Swiss albino mouse assessed as protection against subcutaneous pentylenetetrazole-induced seizures at 5 mg/kg, ip administered 0.5 hrs prior to PTZ challenge and measured after 30 mins; format: functional; in short: as §1
Mus musculus [3] = experiment: Anticonvulsant activity in Swiss albino mouse assessed as protection against subcutaneous pentylenetetrazole-induced seizures at 10 mg/kg, ip administered 0.5 hrs prior to PTZ challenge and measured after 30 mins; format: functional; in short: as §1
Mus musculus [4] = experiment: Anticonvulsant activity in Swiss albino mouse assessed as protection against subcutaneous pentylenetetrazole-induced seizures at 1 mg/kg, ip administered 4 hrs prior to PTZ challenge and measured after 30 mins; format: functional; in short: as §1
Mus musculus [5] = experiment: Anticonvulsant activity in Swiss albino mouse assessed as protection against subcutaneous pentylenetetrazole-induced seizures at 5 mg/kg, ip administered 4 hrs prior to PTZ challenge and measured after 30 mins; format: functional; in short: as §1
Mus musculus [6] = experiment: Anticonvulsant activity in Swiss albino mouse assessed as protection against subcutaneous pentylenetetrazole-induced seizures at 10 mg/kg, ip administered 4 hrs prior to PTZ challenge and measured after 30 mins; format: functional; in short: as §1
Rattus norvegicus = experiment: Antiepileptic activity in rat model of PTZ-induced epileptiogenesis kindling model assessed as decrease of seizure severity at 5 mg/kg, ip measured up to 28 days; format: functional, organism-based
In short: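 Adult male Wistar rats receive PTZ 40 mg/kg i.p. on alternate days for 28 days plus daily i.p. treatment. After each PTZ injection, rats are observed singly for 45 min and scored on the revised Racine scale (stages to 6). Group mean score per week, ±S.D. Statistics are repeated-measures ANOVA with Tukey's test.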

[7] = target: T1, Prostaglandin G/H synthase 1 (Ovis aries) (UniProt P05979); experiment: Inhibition of ovine COX1 at 10 uM using arachidonic acid as substrate preincubated for 5 mins followed by substrate addition and measured after 2 mins by ADPH probe-based fluorescence assay relative to control
T1 sequence (whole entry): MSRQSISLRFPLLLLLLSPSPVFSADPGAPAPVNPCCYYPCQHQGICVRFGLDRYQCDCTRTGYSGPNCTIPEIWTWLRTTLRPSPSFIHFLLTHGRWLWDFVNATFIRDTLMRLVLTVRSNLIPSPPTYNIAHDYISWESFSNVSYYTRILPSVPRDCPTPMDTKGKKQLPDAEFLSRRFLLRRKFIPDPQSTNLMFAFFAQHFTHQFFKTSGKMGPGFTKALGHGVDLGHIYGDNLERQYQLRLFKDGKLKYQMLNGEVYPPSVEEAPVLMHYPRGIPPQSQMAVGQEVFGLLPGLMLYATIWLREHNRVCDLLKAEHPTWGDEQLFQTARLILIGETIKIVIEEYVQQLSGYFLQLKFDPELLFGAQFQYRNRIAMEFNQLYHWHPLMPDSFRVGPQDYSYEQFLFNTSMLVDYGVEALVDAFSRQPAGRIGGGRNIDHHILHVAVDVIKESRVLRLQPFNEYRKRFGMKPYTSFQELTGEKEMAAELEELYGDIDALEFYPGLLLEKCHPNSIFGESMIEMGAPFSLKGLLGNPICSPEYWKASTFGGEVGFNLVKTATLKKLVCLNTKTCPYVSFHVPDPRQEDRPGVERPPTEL
In short: (§2)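 Kit assay in 100 mM Tris-HCl pH 8.0. Enzyme, heme and inhibitor (DMSO stocks) are incubated 5 min at room temperature. ADPH is added, then arachidonic acid starts the reaction. After 2 min, fluorescence is read at ex 535/em 590 nm. Percent inhibition is taken versus the 100% activity well, background wells included. IC50 is derived from percentage inhibition, mean of three independent experiments.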

[8] = target: T2, Prostaglandin G/H synthase 2 (Homo sapiens) (UniProt P35354); experiment: Inhibition of human recombinant COX2 at 10 uM using arachidonic acid as substrate preincubated for 5 mins followed by substrate addition and measured after 2 mins by ADPH probe-based fluorescence assay relative to control; in short: as §2
T2 sequence (whole entry): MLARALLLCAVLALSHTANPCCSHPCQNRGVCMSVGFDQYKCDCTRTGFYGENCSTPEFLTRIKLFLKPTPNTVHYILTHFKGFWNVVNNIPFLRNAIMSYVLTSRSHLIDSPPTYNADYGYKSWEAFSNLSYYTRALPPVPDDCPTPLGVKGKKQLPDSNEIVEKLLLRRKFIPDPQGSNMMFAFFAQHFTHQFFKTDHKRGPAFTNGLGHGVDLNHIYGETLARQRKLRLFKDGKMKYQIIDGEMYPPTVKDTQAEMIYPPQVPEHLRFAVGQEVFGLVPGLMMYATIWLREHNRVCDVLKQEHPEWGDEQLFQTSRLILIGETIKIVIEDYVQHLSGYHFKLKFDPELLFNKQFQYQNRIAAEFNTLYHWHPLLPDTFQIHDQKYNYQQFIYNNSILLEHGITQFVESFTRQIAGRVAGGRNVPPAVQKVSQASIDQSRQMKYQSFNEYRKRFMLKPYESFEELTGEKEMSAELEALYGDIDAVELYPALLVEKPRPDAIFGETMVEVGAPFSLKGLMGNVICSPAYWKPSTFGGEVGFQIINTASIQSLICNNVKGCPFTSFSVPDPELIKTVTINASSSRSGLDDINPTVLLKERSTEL

[9] = target: T3, Prostaglandin G/H synthase 2 (Homo sapiens, UniProt P35354); experiment: Inhibition of human recombinant COX2 using arachidonic acid as substrate preincubated for 5 mins followed by substrate addition and measured after 2 mins by ADPH probe-based fluorescence assay; in short: as §2
T3 sequence (P35354 whole entry): T2 sequence (whole entry)

Mus musculus [10] = experiment: Anticonvulsant activity in Swiss albino mouse assessed as protection against subcutaneous pentylenetetrazole-induced seizures at 30 mg/kg, ip administered 0.5 hrs prior to PTZ challenge and measured after 30 mins; format: functional; in short: as §1
Mus musculus [11] = experiment: Anticonvulsant activity in Swiss albino mouse assessed as protection against subcutaneous pentylenetetrazole-induced seizures at 100 mg/kg, ip administered 0.5 hrs prior to PTZ challenge and measured after 30 mins; format: functional; in short: as §1
Mus musculus [12] = experiment: Anticonvulsant activity in Swiss albino mouse assessed as protection against subcutaneous pentylenetetrazole-induced seizures at 300 mg/kg, ip administered 0.5 hrs prior to PTZ challenge and measured after 30 mins; format: functional; in short: as §1
Mus musculus [13] = experiment: Anticonvulsant activity in Swiss albino mouse assessed as protection against subcutaneous pentylenetetrazole-induced seizures at 30 mg/kg, ip administered 4 hrs prior to PTZ challenge and measured after 30 mins; format: functional; in short: as §1
Mus musculus [14] = experiment: Anticonvulsant activity in Swiss albino mouse assessed as protection against subcutaneous pentylenetetrazole-induced seizures at 100 mg/kg, ip administered 4 hrs prior to PTZ challenge and measured after 30 mins; format: functional; in short: as §1
Mus musculus [15] = experiment: Anticonvulsant activity in Swiss albino mouse assessed as protection against subcutaneous pentylenetetrazole-induced seizures at 300 mg/kg, ip administered 4 hrs prior to PTZ challenge and measured after 30 mins; format: functional; in short: as §1

inhibition [7] | inhibition [8] | pIC50 [9] | Compound | other results
inactive | 32% |  | CCNC(=S)NNC(=O)Nc1ccc(S(C)(=O)=O)cc1 | 
inactive | 21% |  | CS(=O)(=O)c1ccc(NC(=O)NNC(=S)NCc2ccccc2)cc1 | 
inactive | 22% |  | CS(=O)(=O)c1ccc(NC(=O)NNC(=S)NCCc2ccccc2)cc1 | 
inactive | 50% | 4.89 | CS(=O)(=O)c1ccc(NC(=O)NNC(=S)Nc2ccccc2)cc1 | 

More lines, now with the values behind:

Compound | inhibition [7] | inhibition [8] | pIC50 [9] | other results
Cc1ccc(-c2ncc(Cl)cc2-c2ccc(S(C)(=O)=O)cc2)cn1 [ETORICOXIB] |  |  |  | Activity (Mus musculus [1]): 50%; Activity (Mus musculus [2]): 67%; Activity (Mus musculus [3]): 50%; Activity (Mus musculus [4]): 50%; Activity (Mus musculus [5]): 67%; Activity (Mus musculus [6]): 50%; Activity (Rattus norvegicus): Active
CS(=O)(=O)c1ccc(NC(=O)NNC(=S)Nc2ccc(F)cc2)cc1 | inactive | 54% | 4.90 | 
CS(=O)(=O)c1ccc(NC(=O)NNC(=S)Nc2ccc(Cl)cc2)cc1 | inactive | 70% | 5.27 | 
CS(=O)(=O)c1ccc(NC(=O)NNC(=S)Nc2c(F)cccc2F)cc1 | inactive | 62% | 5.19 | 
Cc1cccc(C)c1NC(=S)NNC(=O)Nc1ccc(S(C)(=O)=O)cc1 | inactive | 64% | 5.50 | Activity (Mus musculus [10]): 17%; Activity (Mus musculus [11]): 33%; Activity (Mus musculus [12]): 33%; Activity (Mus musculus [13]): 17%; Activity (Mus musculus [14]): 33%; Activity (Mus musculus [15]): 50%
COc1ccc(NC(=S)NNC(=O)Nc2ccc(S(C)(=O)=O)cc2)cc1 | inactive | 62% | 5.15 | 
CCCC(CCC)C(=O)[O-].[Na+] [VALPROATE SODIUM] |  |  |  | Activity (Mus musculus [12]): 100%; Activity (Mus musculus [15]): 50%
CS(=O)(=O)c1ccc(NC(=O)NNC(=S)Nc2cccc(Cl)c2Cl)cc1 | inactive | 46% |  | 
